# Rows were chosen to be rich in hits. Some 1.9% of all compounds tested hit in one or more screens of this group.
# LEDGF integ inh – blocks HIV-1 LEDGF/p75-dependent DNA integration; 0.64% of 370,000 active; TR-FRET IN-LEDGF/p75 DNA integration, Eu/Cy5; AID 743269; inhibition, % at 3.7 µM;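 active = inhibition above the screen-wide mean plus 3 SD, cut at about 13% in these data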;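 also: signal is the Cy5 over europium emission ratio at 671 and 618 nm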
# Tn7 DDE FP – inhibitors of Tn7 peptide binding to human fibrin DD(E); P02675; FP displacement of FITC-Tn7 peptide from fibrin DD(E); 0% = median of compound wells per plate; inhibition, % at 8.3 µM; 0.13% of 370,000 active;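 active = inhibition above the mean of compounds falling within the control limits plus 3 SD of them, cut at about 14% in these data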
#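 assay system = human clot-derived fibrin DD(E) complex | quantity = Fibrin-DD(E) at 2 µM final | timing = 10 min preincubation, 3 h with tracer, room temperature | signal = fluorescence polarization | measure = percent inhibition | benchmarks = high control wells with 10 µM unlabelled Aha-Tn7 peptide (full inhibition) | replicates = singlicate testing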
# UHRF1 MBD2 ctr – blocks human UHRF1 binding to methylated DNA. Q96T88. UHRF1 binding to methylated oligo, TR-FRET. inhibition, % at 4.4 µM. 0.75% of 370,000 active; in the data active = inhibition above about 21%;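 also: UHRF1 SRA domain binding a hemimethylated CpG hairpin DNA probe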
# Target sequence (Q96T88 whole entry, looked up, the tested form may be a part): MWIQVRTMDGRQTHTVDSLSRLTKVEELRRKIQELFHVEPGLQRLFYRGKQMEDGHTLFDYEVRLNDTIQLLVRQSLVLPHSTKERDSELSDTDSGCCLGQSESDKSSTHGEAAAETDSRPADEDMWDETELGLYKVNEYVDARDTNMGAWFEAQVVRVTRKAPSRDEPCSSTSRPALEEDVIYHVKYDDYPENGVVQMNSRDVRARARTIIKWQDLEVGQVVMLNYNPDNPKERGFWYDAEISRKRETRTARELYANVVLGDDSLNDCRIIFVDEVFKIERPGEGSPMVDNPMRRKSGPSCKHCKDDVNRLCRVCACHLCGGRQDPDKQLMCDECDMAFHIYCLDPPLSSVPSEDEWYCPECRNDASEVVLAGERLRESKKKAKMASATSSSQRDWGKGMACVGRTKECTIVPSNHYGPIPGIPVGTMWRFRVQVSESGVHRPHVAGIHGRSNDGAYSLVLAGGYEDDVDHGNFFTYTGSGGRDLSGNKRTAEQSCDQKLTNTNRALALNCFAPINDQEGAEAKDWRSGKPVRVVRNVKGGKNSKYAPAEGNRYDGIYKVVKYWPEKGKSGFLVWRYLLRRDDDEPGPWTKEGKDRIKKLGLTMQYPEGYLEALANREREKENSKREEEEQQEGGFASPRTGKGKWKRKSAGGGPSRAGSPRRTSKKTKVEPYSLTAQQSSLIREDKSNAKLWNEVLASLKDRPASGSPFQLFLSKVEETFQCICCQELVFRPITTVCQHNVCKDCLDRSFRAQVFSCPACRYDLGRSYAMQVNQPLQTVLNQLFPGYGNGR
# TDP2 inh – blocks human TDP2 phosphodiesterase activity; O95551; recombinant TDP2, T5PNP hydrolysis, p-nitrophenol absorbance 415 nm; inhibition, % at 12.8 µM; 0.34% of 370,000 active;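 active = inhibition above the mean of all tested compounds plus 3 SD, set per campaign, cut at about 25% in these data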
#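 System – recombinant human TDP2 · Amount – 120 nM TDP2 per well · Buffer or medium – Mg2+-containing Tris-HCl buffer, pH 7.5 · Reagent – T5PNP substrate, 5 mM · Dosing – 12.8 µM single point, 1% DMSO · Incubation – 2 h at 37 °C · Measured by – epi absorbance · Read-out basis – percent inhibition · Benchmarks – high control without enzyme, low control DMSO plus TDP2 · Repeats – singlicate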
# DDE Tn6 FP inh – disrupts Tn6 cyclic peptide binding to fibrin D-Dimer-E complex; P02675; Fibrin DD(E) TRITC-Tn6 fluorescence polarization displacement; 0.21% of 370,000 active; AID 720509; inhibition, % at 8.3 µM;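 active = inhibition above a per-campaign cutoff: mean of compounds within control limits plus 3 SD, cut at about 15% in these data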
# MBD2 DNA inh – MBD2-methylated oligo binding inhibition; AID 686964; 0.31% of 370,000 active; inhibition, % at 4.4 µM; TR-FRET, MBD2 binding to methylated oligonucleotide; in the data active = inhibition above about 13%
# Hits are given with their value; 0 = inactive.
SMILES,LEDGF integ inh,Tn7 DDE FP,UHRF1 MBD2 ctr,TDP2 inh,DDE Tn6 FP inh,MBD2 DNA inh
CSc1nnc(-c2cccc(NC(=O)c3ccccc3)c2)n1C,0,0,26,0,0,0
Cc1cccc(NC2=C(C#N)C(=O)NC3(CCCC3)S2)c1,0,0,24,0,0,0
CN(Cc1ccccc1)C(=O)OCc1cn(Cc2ccc(F)cc2)nn1,0,0,0,0,0,0
Cc1ccc(S(=O)(=O)N2CCOCC2)cc1NC(=O)Cn1nnc(-c2ccccc2)n1,0,0,0,0,0,0
COC(=O)C1=C(C)N(Cc2ccc(C(F)(F)F)cc2)C(=NCc2ccccc2C(F)(F)F)NC1c1ccc(F)cc1 (centres undefined),0,0,0,0,0,0
Cn1c(=O)n(Cc2ccc(Br)cc2)c2ccccc21,0,0,23,0,0,0
O=C(c1ccc(=O)oc1)N1CCCc2ccccc21,22,0,0,0,0,0
CC(C)CNS(=O)(=O)/C=C/c1ccccc1CCNC(=O)OC(C)(C)C,0,0,0,0,0,0
O=C(NC(=S)NC1CCSC1=O)c1ccccc1 (centres undefined),0,0,0,0,0,0
CC[C@@]1(C(=O)OC)N[C@H](CN(C)C(=O)Nc2ccc(C)cc2)[C@@H]2C(=O)N(C)C(=O)[C@@H]21,0,0,0,0,0,0
COc1cc(NC(=O)C2CCCN(S(=O)(=O)c3ccc(Cl)s3)C2)cc(OC)c1 (centres undefined),0,0,0,0,0,0
O=C(NCc1cccnc1)c1ccc(Cl)c(Cl)c1,0,0,36.9,0,0,0
CCOc1ccc(CC(=O)N2N=C(C)CC2(O)C(F)(F)F)cc1 (centres undefined),0,0,29,0,0,0
Cc1cccc(OCC(=O)Nc2ccc3c(C)cc(=O)oc3c2)c1,0,0,0,0,0,0
Cc1nn(CC(=O)O)c(C)c1N,0,0,30,0,0,0
COc1cc(F)ccc1Oc1cccc2c1S(=O)(=O)N(C1CC1)C[C@@H](COCc1ccccc1)O2,0,0,0,0,0,0
CCNC(=O)/C=C1\NC(C)(C)Cc2c1ccc1ccccc21,0,0,22.4,0,0,0
Cc1nn(Cc2nnc(SCC(=O)Nc3cccc(C(F)(F)F)c3)n2C)c(C)c1[N+](=O)[O-],0,0,40.7,0,0,0
CCOC(=O)c1cccc(NC(=O)CN(C)S(=O)(=O)c2ccc(C)c(C)c2)c1,0,0,0,0,0,0
CCS(=O)(=O)Nc1ccc2c(c1)C(=O)N(C)[C@@H]1CC[C@H](CC(=O)NCCCN3CCOCC3)O[C@H]1CO2,0,0,0,0,0,0
CCCc1cn(-c2ccc3c(c2)[C@@]2(CC(=O)N(C)C2c2ccccc2)C(=O)N3CC(C)C)nn1 (some centres undefined),0,0,0,0,0,0
COc1ccc(C(=O)NCc2cccnc2)cc1C(=O)NCc1cccnc1,0,0,0,0,0,0
CSc1ccc(OC2CCCCC2NS(=O)(=O)c2ccccc2)cc1 (centres undefined),0,0,98,0,0,0
CCCCn1c(NS(=O)(=O)c2ccc(C)cc2)c(S(=O)(=O)c2ccccc2)c2nc3ccccc3nc21,0,0,0,58,0,0
CC1(OC(=O)CCc2ccccc2)C(=O)C=C2C=C(c3ccc(C#N)cc3)N(Cc3ccco3)C=C2C1=O (centres undefined),17,0,0,0,0,0
SMILES,LEDGF integ inh,Tn7 DDE FP,UHRF1 MBD2 ctr,TDP2 inh,DDE Tn6 FP inh,MBD2 DNA inh
O=C(Cc1ccccc1)Nc1nnc(-c2cccnc2)s1,0,0,0,0,0,0
COc1ccc(-c2oc3cc(O)c(OC)c(O)c3c(=O)c2OC)cc1,0,0,0,0,0,0
O=C(NCc1cccnc1)c1cccs1,0,0,22.3,0,0,0
Cc1ccc2nc(-c3ccc(F)cc3)c(CC3CCCCC3)n2c1,0,0,21,0,0,0
CCn1c(SCc2nc3sc(C(=O)O)c(C)c3c(=O)[nH]2)nc2ccccc21,0,0,25,0,0,0
O=C(NC1CCCC1)C(c1ccc(N2CCOCC2)cc1)N(Cc1ccco1)C(=O)c1ccco1 (centres undefined),0,0,0,0,0,0
O=C1C2C3C=CC(C3)C2C(=O)N1c1ccc(-c2nc(-c3ccccc3)nc3ccccc23)cc1 (centres undefined),0,0,0,0,0,0
O=C1Nc2c(Cl)cc(Cl)cc2C12Nc1ccccc1S2 (centres undefined),0,0,0,0,0,0
Cc1ccccc1CC(=O)NCC1CCCCC1,0,0,40,0,0,0
CCN1CCCCC(NC(=O)c2ccccc2OC)C1=O (centres undefined),0,0,0,0,0,0
Cc1nnn(C23CC4CC(CC(CC(=O)Nc5ccc(C)c(Cl)c5)(C4)C2)C3)n1,0,0,27,0,0,0
COc1cccc(N2CC(NC(=O)c3cccc4ccccc34)CC2=O)c1 (centres undefined),0,0,34,0,0,0
Cc1ccccc1NC(=O)C(=Cc1ccc(C(=O)O)cc1)C(=O)Nc1ccccc1C,0,0,26.1,0,0,0
COc1ccc(NC(=O)Nc2ccc3c(c2)C(=O)N([C@H](C)CO)C[C@H](C)[C@H](CN(C)C)OCCCC[C@@H](C)O3)cc1,0,0,0,0,0,0
CSc1nccc(-c2nn(-c3ccc(C)cc3)ccc2=O)n1,0,0,23,0,0,0
Cc1ccn2c(Cc3ccccc3)c(-c3ccccc3)nc2c1,0,0,21,0,0,0
COC1=C(Br)C(=O)c2ncccc2C1=O,15,0,0,94,0,0
Cc1ccc(/C=C/S(=O)(=O)NCC(=O)OCC(=O)Nc2ccc(C(=O)N(C)C)cc2)cc1,0,0,0,0,0,0
COC(=O)c1cccc(COC(=O)c2cccnc2SC)c1,0,0,34,0,0,0
Cc1ccccc1C(=O)N1CCN(C(=O)C(=O)c2cccc(C(F)(F)F)c2)CC1,0,0,0,0,0,0
CC(=O)c1ccc(S(=O)(=O)NCC2CCN(C(=O)C(=O)c3cc4ccccc4o3)CC2)cc1,0,0,0,0,0,0
CN(C)CCOC(C)(c1ccccc1)c1ccccn1 (centres undefined),0,0,66,0,0,0
CCc1sc(C(=O)NCc2ccco2)cc1Br,0,0,26,0,0,0
O=C(O)Cn1nnnc1SCC(=O)Nc1ccccc1F,0,0,26,0,0,0
CCN1C(=O)N(C(C)=O)[C@@H]2C[C@H](C(=O)N3CCCC3)[C@H](C)[C@H](c3ccccc3)C[C@@H]21,0,0,0,0,0,0

# Source: PubChem BioAssay (The Scripps Research Institute Molecular Screening Center)
